Bridge positions count the residues as written; N and C are the ends. Square brackets hold non-standard residues; d marks the D form. Peptide text beside a SMILES is read from it. * marks the point of attachment. Octanoyl = CCCCCCCC(=O)*; Dab = NCC[C@H](N)C(=O)O; Abu = CC[C@H](N)C(=O)O
Tests used:
[1] = Inhibition of [3H]gentamicin binding to brush border membrane of renal cortex
In short: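 Brush border membrane vesicles prepared from male albino rat renal cortex by Mg2+-EGTA precipitation. Incubated with 20 μM [3H]gentamicin in 10 mM HEPES pH 7.5 with 300 mM mannitol, with or without compound, 60 min at 4°C. Then filtered, washed, and bound radioactivity counted by scintillation. IC50 fitted with the Hill equation.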

Escherichia coli [2] = test: Antibacterial activity against Escherichia coli IH3080 assessed as growth inhibition at 10 ug after 18 hrs by […] in presence of 1 ug/ml rifampin; assay type: functional
Escherichia coli [3] = test: Antibacterial activity against Escherichia coli IH3080 assessed as growth inhibition at 10 ug after 18 hrs by […]; assay type: functional

GENTAMICIN
IC50 [1]: 90.2 µM

CC(C)C[C@@H]1NC(=O)[C@@H](Cc2ccccc2)NC(=O)[C@H](CCN)NC(=O)[C@@H](NC(=O)[C@H](CCN)NC(=O)[C@@H](N)[C@@H](C)O)CCNC(=O)[C@H]([C@@H](C)O)NC(=O)[C@H](CCN)NC(=O)[C@H](CCN)NC1=O [POLYMYXIN B NONAPEPTIDE] (H-T[Dab][Dab][Dab][dF]L[Dab][Dab]T; lactam 3-C)
inhibition zone (IZ) (Escherichia coli [2]): 143 mm2
inhibition zone (IZ) (Escherichia coli [3]): <=5 mm2

CCCCCCCC(=O)N[C@H](C(=O)N[C@H](CO)C(=O)N[C@H]1CCNC(=O)[C@H]([C@@H](C)O)NC(=O)[C@H](CCN)NC(=O)[C@H](CCN)NC(=O)[C@H]([C@@H](C)O)NC(=O)[C@H](Cc2ccccc2)NC(=O)[C@H](CCN)NC1=O)[C@@H](C)O
inhibition zone (IZ) (Escherichia coli [2]): 190 mm2
inhibition zone (IZ) (Escherichia coli [3]): 172 mm2

CCCCCCCC(=O)N[C@H](C(=O)N[C@@H](CCN)C(=O)N[C@H]1CCNC(=O)[C@H]([C@@H](C)O)NC(=O)[C@H](CCN)NC(=O)[C@H](CC)NC(=O)[C@H](CC(C)C)NC(=O)[C@@H](Cc2ccccc2)NC(=O)[C@H](CCN)NC1=O)[C@@H](C)O (Octanoyl-T[Dab][Dab][Dab][dF]L[Abu][Dab]T; lactam 3-C)
inhibition zone (IZ) (Escherichia coli [2]): 250 mm2
inhibition zone (IZ) (Escherichia coli [3]): 60 mm2

CCCCCCCC(=O)N[C@H](C(=O)N[C@@H](CC(N)=O)C(=O)N[C@H]1CCNC(=O)[C@H]([C@@H](C)O)NC(=O)[C@H](CCN)NC(=O)[C@H](CCN)NC(=O)[C@H](CC(C)C)NC(=O)[C@H](Cc2ccccc2)NC(=O)[C@H](CCN)NC1=O)[C@@H](C)O (Octanoyl-TN[Dab][Dab]FL[Dab][Dab]T; lactam 3-C)
inhibition zone (IZ) (Escherichia coli [2]): 180 mm2
inhibition zone (IZ) (Escherichia coli [3]): 10 mm2

CCCCCCCC(=O)N[C@H](C(=O)N[C@@H](CC)C(=O)N[C@H]1CCNC(=O)[C@H](CC(C)C)NC(=O)[C@H](CCN)NC(=O)[C@H](CCN)NC(=O)[C@H](CC(C)C)NC(=O)[C@@H](Cc2ccccc2)NC(=O)[C@H](CCN)NC1=O)[C@@H](C)O (Octanoyl-T[Abu][Dab][Dab][dF]L[Dab][Dab]L; lactam 3-C)
inhibition zone (IZ) (Escherichia coli [2]): 180 mm2
inhibition zone (IZ) (Escherichia coli [3]): 50 mm2

CCCCCCCC(=O)N[C@H](C(=O)N[C@H](C(=O)N[C@H](CO)C(=O)N[C@H]1CCNC(=O)[C@H]([C@@H](C)O)NC(=O)[C@H](CCN)NC(=O)[C@H](CCN)NC(=O)[C@H](CC(C)C)NC(=O)[C@H](Cc2ccccc2)NC(=O)[C@H](CCN)NC1=O)[C@@H](C)O)[C@@H](C)O
inhibition zone (IZ) (Escherichia coli [2]): 190 mm2
inhibition zone (IZ) (Escherichia coli [3]): 160 mm2

CCCCCCCC(=O)N[C@H](C(=O)N[C@@H](CO)C(=O)N[C@H]1CCNC(=O)[C@H]([C@@H](C)O)NC(=O)[C@H](CCN)NC(=O)[C@H](CCN)NC(=O)[C@H](CC(C)C)NC(=O)[C@H](Cc2ccccc2)NC(=O)[C@H](CCN)NC1=O)[C@@H](C)O
inhibition zone (IZ) (Escherichia coli [2]): 230 mm2
inhibition zone (IZ) (Escherichia coli [3]): 80 mm2

CCCCCCCC(=O)N[C@H](C(=O)N[C@@H](CCN)C(=O)N[C@H]1CCNC(=O)[C@H]([C@@H](C)O)NC(=O)[C@H](CCN)NC(=O)[C@H](CCN)NC(=O)[C@H](CC(C)C)NC(=O)[C@@H](Cc2ccccc2)NC(=O)[C@H](CC)NC1=O)[C@@H](C)O (Octanoyl-T[Dab][Dab][Abu][dF]L[Dab][Dab]T; lactam 3-C)
inhibition zone (IZ) (Escherichia coli [2]): 100 mm2
inhibition zone (IZ) (Escherichia coli [3]): 0 mm2

CCCCCCCC(=O)N[C@@H](CCN)C(=O)N[C@H](C(=O)N[C@@H](CCN)C(=O)N[C@H]1CCNC(=O)[C@H]([C@@H](C)O)NC(=O)[C@H](CC)NC(=O)[C@H](CCN)NC(=O)[C@H](CC(C)C)NC(=O)[C@@H](Cc2ccccc2)NC(=O)[C@H](CC)NC1=O)[C@@H](C)O (Octanoyl-[Dab]T[Dab][Dab][Abu][dF]L[Dab][Abu]T; lactam 4-C)
inhibition zone (IZ) (Escherichia coli [2]): 10 mm2
inhibition zone (IZ) (Escherichia coli [3]): 0 mm2

From ChEMBL document CHEMBL1671867, “Novel polymyxin derivatives carrying only three positive charges are effective antibacterial agents” (Antimicrob Agents Chemother, 2008)
